The values below come from ChEMBL document CHEMBL1153304, “2,4-Diaminopyridine delta-opioid receptor agonists and their associated hERG pharmacology” (Bioorg Med Chem Lett, 2009).

Data set [1] deals with Voltage-gated inwardly rectifying potassium channel KCNH2 (Homo sapiens, UniProt Q12809). As to the kind of experiment: Inhibition of human ERG.
Data set [2] can be described thus: Metabolic stability in human liver microsomes assessed as intrinsic clearance. It is filed as ADME, Microsome. On the technique in general: Liver microsomes are a subcellular fraction often used to study metabolism.
Data set [3] concerns the target T1, Delta-type opioid receptor (Homo sapiens, UniProt P41143). As to the kind of experiment: Agonist activity at delta opioid receptor expressed in CHO cells assessed as inhibition of forskolin-stimulated cAMP production by ALPHAscreen assay. It is filed as functional, cell-based. The method in brief:
(§1)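 CHO cells stably expressing a Flp-In delta opioid receptor construct, grown in DMEM/F12 with 2 mM L-glutamine, 500 µg/ml hygromycin and 10% heat-inactivated FBS. Cells resuspended at 8000 cells/well in HEPES pH 7.4/HBSS buffer with 0.1% BSA, 10 mM MgCl2 and 0.5 mM IBMX. Forskolin 20 µM final, 30 min. cAMP read by ALPHAscreen with biotin-cAMP competition after overnight incubation. EC50 from percentage agonist activity.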
For orientation: Cyclic AMP is a second messenger, typically raised through Gs and lowered through Gi signalling.

A short description of data set [4]: Selectivity for human recombinant DOR over mu opioid receptor.
For a further data set, the species on record is Rattus norvegicus. As to the kind of experiment: Inhibition of neuropathic pain in rat electromyography model. It is filed as functional. In a few lines: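 Rat electromyography (EMG) pain model. Agonist given by infusion protocol (bolus + continuous infusion) at 76 µg/kg + 72 µg/kg/hr, 240 µg/kg + 290 µg/kg/hr, or 660 µg/kg + 920 µg/kg/hr to reach target plasma levels. Mean free plasma concentration measured at each dose. Read-out: EMG response inhibition relative to control animals.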

The nature of a further data set: Clearance in rat. Conditions: in vivo.
A further data set is filed under the species Canis familiaris. In words: Effect on QTC prolongation in Beagle dog at 291 nM free plasma concentration. It is filed as functional, organism-based. Conditions: Canis lupus familiaris.
Data set [5] concerns the target T1, Delta-type opioid receptor. In words: Agonist activity at human recombinant delta opioid receptor expressed in CHO cells assessed as inhibition of forskolin-stimulated cAMP production by ALPHAscreen assay relative to BW373U86. It is filed as functional, cell-based. In a few lines:
as §1

A further data set concerns the target Mu-type opioid receptor (Homo sapiens, UniProt P35372). As to the kind of experiment: Agonist activity at mu opioid receptor. It is filed as functional.

Calls of active or inactive are those of the source. The calls are words filed in the database; no cut-off is given here. Where only a bound is given, the exact number is not on record here.

T1 sequence (P41143 whole entry): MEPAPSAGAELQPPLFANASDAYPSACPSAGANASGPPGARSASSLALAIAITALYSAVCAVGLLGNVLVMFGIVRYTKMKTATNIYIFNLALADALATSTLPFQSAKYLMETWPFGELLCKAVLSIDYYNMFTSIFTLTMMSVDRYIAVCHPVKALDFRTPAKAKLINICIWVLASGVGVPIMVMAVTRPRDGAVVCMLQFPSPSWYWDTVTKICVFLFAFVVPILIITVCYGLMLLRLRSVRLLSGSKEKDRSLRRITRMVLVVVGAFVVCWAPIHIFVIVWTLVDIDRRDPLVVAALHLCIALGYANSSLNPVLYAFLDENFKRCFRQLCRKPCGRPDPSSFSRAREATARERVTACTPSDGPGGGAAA
Voltage-gated inwardly rectifying potassium channel KCNH2, sequence (Q12809 whole entry): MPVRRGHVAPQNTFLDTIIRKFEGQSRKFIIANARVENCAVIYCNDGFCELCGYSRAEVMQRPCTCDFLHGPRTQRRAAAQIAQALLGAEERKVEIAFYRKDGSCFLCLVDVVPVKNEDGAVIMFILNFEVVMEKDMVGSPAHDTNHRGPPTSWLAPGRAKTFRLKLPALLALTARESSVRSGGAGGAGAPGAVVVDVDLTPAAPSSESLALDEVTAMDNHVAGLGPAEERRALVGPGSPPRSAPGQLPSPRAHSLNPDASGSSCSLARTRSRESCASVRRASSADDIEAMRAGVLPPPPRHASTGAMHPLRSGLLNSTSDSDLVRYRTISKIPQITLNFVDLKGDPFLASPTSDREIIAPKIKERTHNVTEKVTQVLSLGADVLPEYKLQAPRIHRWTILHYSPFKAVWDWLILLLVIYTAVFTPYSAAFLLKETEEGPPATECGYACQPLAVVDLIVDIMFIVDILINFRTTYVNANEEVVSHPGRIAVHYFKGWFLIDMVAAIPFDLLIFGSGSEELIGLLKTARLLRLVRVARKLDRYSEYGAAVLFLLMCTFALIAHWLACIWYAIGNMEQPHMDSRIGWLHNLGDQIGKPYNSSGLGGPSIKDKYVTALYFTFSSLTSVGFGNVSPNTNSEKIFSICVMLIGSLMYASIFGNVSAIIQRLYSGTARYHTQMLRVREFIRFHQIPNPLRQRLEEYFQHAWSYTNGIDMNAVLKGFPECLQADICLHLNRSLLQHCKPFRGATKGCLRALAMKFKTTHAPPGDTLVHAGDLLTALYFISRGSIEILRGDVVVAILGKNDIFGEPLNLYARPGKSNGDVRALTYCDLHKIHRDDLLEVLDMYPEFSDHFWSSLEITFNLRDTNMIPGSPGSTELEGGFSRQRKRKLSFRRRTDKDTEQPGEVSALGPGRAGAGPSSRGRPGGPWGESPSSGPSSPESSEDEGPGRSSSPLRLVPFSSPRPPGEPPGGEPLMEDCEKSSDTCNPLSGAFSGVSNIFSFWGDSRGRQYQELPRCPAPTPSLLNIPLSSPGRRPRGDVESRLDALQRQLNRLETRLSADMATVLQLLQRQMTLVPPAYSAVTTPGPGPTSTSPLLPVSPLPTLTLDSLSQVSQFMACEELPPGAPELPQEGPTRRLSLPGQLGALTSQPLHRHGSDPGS
Mu-type opioid receptor, sequence (P35372 whole entry): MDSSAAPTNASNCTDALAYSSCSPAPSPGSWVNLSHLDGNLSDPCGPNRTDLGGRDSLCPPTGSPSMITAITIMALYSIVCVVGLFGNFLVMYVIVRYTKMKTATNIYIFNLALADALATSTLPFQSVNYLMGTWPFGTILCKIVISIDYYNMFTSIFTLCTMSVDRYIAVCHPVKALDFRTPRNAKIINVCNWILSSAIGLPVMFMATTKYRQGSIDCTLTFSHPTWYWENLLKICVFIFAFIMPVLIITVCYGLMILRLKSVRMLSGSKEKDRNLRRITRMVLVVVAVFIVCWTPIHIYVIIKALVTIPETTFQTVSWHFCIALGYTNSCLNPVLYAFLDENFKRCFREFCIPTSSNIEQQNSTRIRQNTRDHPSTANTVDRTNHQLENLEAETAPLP

As usually defined, the Ki is the dissociation constant of the complex between target and ligand, obtained from inhibition or displacement. A high value points to weaker binding. One may read the microsomal CLint as the rate of metabolic loss divided by the concentration. In data set [1], `COc1ccc(-n2c(=O)n(C3CCN(c4cc(N)ccn4)CC3)c3ncccc32)cc1` registered a Ki of 865 nM. Further, the microsomal CLint in data set [2] was determined as 23 µL/min/mg.
With `Nc1ccnc(N2CCC(n3c(=O)n(Cc4ccccc4)c4cccnc43)CC2)c1`, the microsomal CLint in [2] is 20 µL/min/mg.
One may read the EC50 as the concentration that produces a half-maximal response. As to `Nc1ccnc(N2CCC(NC(=O)c3ccccn3)(c3ccccc3)CC2)c1`, the affinity in data set [1], expressed as Ki, was 548 nM. Moreover, the microsomal CLint in data set [2] was found to be 14 µL/min/mg. Also, the EC50 in data set [3] was determined as 60 nM. Also, the fold change (FC) in data set [4] was found to be 50.
The compound `Nc1ccnc(N2CCC(n3c(=O)n(-c4ccccc4)c4cccnc43)CC2)c1` returned an inhibition constant (Ki) in data set [1] of 903 nM. Besides, the microsomal CLint in data set [2] is 19 µL/min/mg.
`CCN(CC)C(=O)[C@H]1OC2(CCN(c3cc(N)ccn3)CC2)c2ccccc21` yielded a Ki in data set [1] of more than 10000 nM. Moreover, the microsomal CLint in data set [2] was determined as 13 µL/min/mg. Further, the EC50 in data set [3] worked out at 12 nM. For the same compound, the fold change (FC) in data set [4] was determined as 50.
Compound `COc1ccc(C(=O)NC2(c3ccccc3)CCN(c3cc(N)ccn3)CC2)cc1Cl` came in with a Ki in data set [1] of 343 nM. In addition, the microsomal CLint in [2] was found to be 69 µL/min/mg. Also, the EC50 in data set [3] stood at 59 nM. In addition, in data set [4], the fold change (FC) turned out to be 50.
With `COc1ccc(CNC(=O)C2(c3ccccc3)CCN(c3cc(N)ccn3)CC2)cc1`, the microsomal CLint in data set [2] stood at 40 µL/min/mg. Also, the EC50 in [3] came to 17 nM. For the same compound, the fold change (FC) in data set [4] amounted to 50.
Consider `Nc1ccnc(N2CCC(N(C(=O)C3CC3)c3ccccn3)CC2)c1`, for which, in data set [2], the microsomal CLint is less than 7 µL/min/mg.
Broadly, the clearance is a measure of how efficiently the substance is removed, as volume per time. Low readings indicate a low capacity for elimination, high ones a high capacity for elimination. Consider `CN(C)C(=O)[C@H]1CC2(CCN(c3cc(N)ccn3)CC2)c2ccccc21`, for which the “inhibition (INH)” value in the data set listed under Rattus norvegicus is reported as 60%. For the same compound, the microsomal CLint in [2] was less than 7 µL/min/mg. The EC50 in data set [3] came to 27 nM. In addition, in the data set “Clearance in rat”, the clearance is more than 70 mL/min/kg. The outcome in the data set filed under Canis familiaris was Active. The fold change (FC) in data set [4] is 50.
In the case of `COc1cccc(C2(C)CN(c3cc(N)ccn3)C2)c1`, the Ki in [1] stood at 1840 nM. The EC50 in data set [3] is 846 nM. Besides, the fold change (FC) in data set [4] was found to be 2.
Consider `Nc1ccnc(N2CCC(NC(=O)[C@@H]3CCCO3)(c3ccccc3)CC2)c1`, for which the microsomal CLint in [2] turned out to be 13 µL/min/mg. The 50% effective concentration (EC50) in data set [3] worked out at 171 nM. The fold change (FC) in [4] was found to be 50.
`COc1cccc(C(=O)N(c2ccccn2)C2CCN(c3cc(N)ccn3)CC2)c1` returned a Ki in [1] of 9690 nM. Besides, the intrinsic metabolic clearance (microsomal CLint) in data set [2] amounted to 17 µL/min/mg.
As for `COc1ccc(C(=O)N(c2cc(C)ccn2)C2CCN(c3cc(N)ccn3)CC2)cc1`, in data set [2], the microsomal CLint amounted to 12 µL/min/mg.
For the compound `Nc1ccnc(N2CCC(C(=O)N3CCc4ccccc4C3)(c3ccccc3)CC2)c1`, the microsomal CLint in data set [2] turned out to be 46 µL/min/mg. Further, in data set [3], the EC50 is 13 nM. Besides, in data set [4], the fold change (FC) turned out to be 50.
On the same counts, the results for `COc1ccc(C(=O)NC2(c3ccccc3)CCN(c3cc(N)ccn3)CC2)c(OC)c1` are 43 µL/min/mg, 14 nM and 50.
For the compound `Nc1ccnc(N2CCC3(CC2)OCc2ccccc23)c1`, the EC50 in data set [3] stood at 308 nM. Also, in [4], the fold change (FC) came to 50.
In the case of `Nc1ccnc(N2CCC3(CC2)OC(c2ccccc2)c2ccccc23)c1` (stereo unspecified), the affinity in data set [1], expressed as Ki, was 18 nM. For the same compound, in data set [2], the intrinsic clearance (microsomal CLint) stood at 10 µL/min/mg. Further, the EC50 in [3] came to 59 nM. In addition, the fold change (FC) in data set [4] stood at 50.
For the compound `CCOC(=O)N1CCN(C(=O)C2(c3ccccc3)CCN(c3cc(N)ccn3)CC2)CC1`, the microsomal CLint in data set [2] is 62 µL/min/mg. The EC50 in data set [3] was 24 nM. Further, the fold change (FC) in data set [4] was found to be 17.
As for `Nc1ccnc(N2CCC(C(=O)Nc3ccc4ccccc4n3)(c3ccccc3)CC2)c1`, in [2], the microsomal CLint was 22 µL/min/mg. The EC50 in data set [3] is 5 nM.
As a reminder, the Emax is the size of the effect at its maximum, as opposed to the concentration needed. In the case of `CC(=O)C1(c2ccccc2)CCN(c2cc(N)ccn2)CC1`, the maximum response (Emax) in data set [5] came out at 100%. Besides, in data set [2], the microsomal CLint was less than 7 µL/min/mg. Further, the EC50 in data set [3] was 263 nM; on Mu-type opioid receptor, more than 10000 nM. Moreover, the fold change (FC) in [4] is 50.
Regarding `Nc1ccnc(N2CCC(N(C(=O)C3CCCCC3)c3ccccn3)CC2)c1`, in [2], the microsomal CLint was 80 µL/min/mg.
In [1], `Nc1ccnc(N2CCC(n3c(=O)n(CC4CC4)c4cccnc43)CC2)c1` showed a Ki of 746 nM. In addition, in [2], the microsomal CLint amounted to 13 µL/min/mg.
